Source: PubChem BioAssay
An excerpt weighted towards active compounds, which were near 2.3% of everything screened.
TPT1 inhibitor: C. albicans TPT1 enzyme inhibition. hit rate 0.81% among 300,000. AID 1962. inhibition, % at 5 µM. recombinant caTPT1, FP RNA substrate dephosphorylation;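 active means inhibition above the mean of all tested compounds plus 3 SD, set per screening campaign, cut at about 24% in these data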;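 further: plate controls were DMSO alone for no effect and ferristatin control at 100 nM for full effect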
Rpn11 inh: inhibitors of human proteasome Rpn11 | O00487 | human 26S proteasome, Ub4-pepOG fluorescence polarization; 20S core pre-blocked with epoxomicin | calls only at 20 µM | hit rate 0.59% among 360,000 | AID 588493;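 active means inhibition at 20 µM, scaled to each plate's controls, above about 33%, limit read from the data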
CSN inh: CSN deneddylation inhibition. inhibition, % at 12.5 µM. Q92905. hit rate 0.38% among 360,000. Purified CSN, SCF-Nedd8-OG deneddylation, fluorescence polarization;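 active means pattern-corrected inhibition above about 35%, with an unprinted fluorescence ratio check between 0.5 and 1.5, limit read from the data, passing the limit was not always enough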;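 further: 0% = enzyme with substrate and 100% = substrate without enzyme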
Target sequence (Q92905 whole entry, looked up, one chain of several): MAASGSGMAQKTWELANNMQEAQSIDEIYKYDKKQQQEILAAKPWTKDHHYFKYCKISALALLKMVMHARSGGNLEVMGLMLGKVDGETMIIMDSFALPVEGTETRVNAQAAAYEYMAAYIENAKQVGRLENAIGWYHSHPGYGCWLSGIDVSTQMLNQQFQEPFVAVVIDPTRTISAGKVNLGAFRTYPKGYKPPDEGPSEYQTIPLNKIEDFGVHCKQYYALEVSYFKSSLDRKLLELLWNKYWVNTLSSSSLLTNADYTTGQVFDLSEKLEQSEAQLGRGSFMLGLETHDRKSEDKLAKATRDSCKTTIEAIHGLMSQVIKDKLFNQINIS
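Detection – fluorescence polarization · System – HEK293T-derived human Csn5 enzyme · Controls – substrate-only high control, full reaction low control · Timing – 90 min, room temperature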
HNF4A DNA FP: change in binding of human HNF4 alpha to DNA; P41235; HNF4a-FITC DNA binding, fluorescence polarization, 1 h; activity change, % at 10 µM; hit rate 0.3% among 360,000; AID 1224865; in the data active means activity change above about 30%, passing the limit was not always enough
CRFR2-BP ag: agonists of human CRF-binding protein/CRF-R2 receptor complex; HEK293 CRF-R2/CRF-BP, calcium dye fluorescence (FLIPR); percent of saturating CRF peptide response; hit rate 0.46% among 350,000; activation, % at 13.2 µM; AID 588473;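 active means activation of at least 50%, plus an integration ratio under a set limit after plate pattern correction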;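 further: plate controls were neutral control wells without compound for no effect and CRF at EC100 for full effect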
CRFR2-BP antag: antagonists of CRF-binding protein/CRF-R2 receptor complex; HEK293 CRF-R2/CRF-BP, CRF-induced calcium fluorescence; inhibition, % at 11.8 µM; hit rate 0.59% among 350,000; AID 588475;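 active means inhibition of the ligand-induced calcium signal above about 50% at the single tested concentration, limit read from the data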
Starred values were filed as active, the others as inactive; i = inactive; . = no result shown.

SMILES	TPT1 inhibitor	Rpn11 inh	CSN inh	HNF4A DNA FP	CRFR2-BP ag	CRFR2-BP antag
COc1ccccc1N(CC(=O)N1CCCCC1C)S(=O)(=O)c1ccc(Cl)cc1 (stereo not given)	.	i	5	2	55*	-11
Cc1ccc2nc(N3C(=O)C(O)=C(C(=O)c4ccc(C)o4)C3c3cccc(O)c3)sc2c1 (stereo not given)	8	i	13	1	11	96*
COc1ccc(-n2c(Cc3cccn3C)nnc2SCC(=O)NC2CCCCC2)cc1	2	i	-8	1	1	6
O=C1NC(=S)NC1=Cc1ccc(O)cc1	.	i	7	12	3	18
Cc1ccc(-n2nnnc2SCC(=O)N2c3ccccc3NC(=O)C2(C)C)cc1	2	i	3	-1	-2	-7
COc1ccc2[nH]cc(CCNS(=O)(=O)c3ccc(F)cc3)c2c1	2	i	1	1	-1	-17
CCCOP(=O)(c1ccc(N(C)C)cc1)C(O)c1cccnc1 (stereo not given)	-1	i	-1	0	0	2
COc1cc(SC)ccc1C(=O)Nc1ncc(C)s1	0	i	3	-1	0	105*
N#C/C(=C\c1ccncc1)c1nc2ccccc2[nH]1	.	i	-1	2	11	-32
Cc1ccc(-c2nc3cccnc3s2)cc1NC(=O)C1c2ccccc2Oc2ccccc21	.	i	36*	40*	1	1
CCCOc1ccc(C(CC(=O)O)NC(=O)CC(c2ccccc2)c2ccccc2)cc1 (stereo not given)	1	i	-15	3	0	-21
O=C(COC(=O)c1ccco1)NC1CCCc2ccccc21 (stereo not given)	.	i	-2	1	-1	-4
c1ccc2c(c1)nnn2-c1ncnc2sc3c(c12)CCCC3	-3	i	-1	2	0	62*
CC(CCc1ccco1)NC(=O)c1cccc2c1C(=O)N(C1CCCCC1)C2 (stereo not given)	2	i	2	-2	1	51*
CCC(C)C(=O)Nc1nnc(SCC(=O)NC(C)(C)C)s1 (stereo not given)	1	i	-2	-2	0	67*
O=c1c2c(nc3cc(-c4ccc(Cl)cc4)[nH]n13)CCS2	0	i	41*	-4	-2	25
O=C(Nc1nnc(C2CC2)s1)c1cc([N+](=O)[O-])ccc1N1CCCCC1	-1	i	-12	-2	1	-40
O=C(CCn1c2c(c3ccccc31)CCCC2)NNC(=O)c1ccccc1C(=O)O	-1	i	3	0	55*	-9
Cc1cccc(-c2noc(CNC(=O)Nc3ccc(F)cc3)n2)c1	2	i	1	8	0	-2
O=C(c1ccc(-c2cc(O)c3ncccc3c2)cc1)N1CCNCC1	.	i	-4	8	-1	2
COc1ccccc1/C=N/NC(=O)CC(=O)Nc1ccc(Cl)c(Cl)c1	-2	i	-3	44*	0	-4
CCCCCCC(C)n1cc(C(C)=O)c(=O)[nH]c1=O (stereo not given)	1	i	50*	0	0	-16
Cc1ccc(NC(=O)/C(C#N)=C/c2ccc(C)s2)c(C)c1	-4	.	70*	63	12	-26
CC12CCC(=O)N1C(C(=O)Nc1nc(-c3ccccc3)cs1)CS2 (stereo not given)	0	i	3	3	0	-15
CC(=O)Nc1nnc(SCC(=O)NC(C)(C)C)s1	-6	i	5	0	1	-8
SMILES	TPT1 inhibitor	Rpn11 inh	CSN inh	HNF4A DNA FP	CRFR2-BP ag	CRFR2-BP antag
CC(C)(CNC(=O)c1ccc(Br)o1)N1CCOCC1	.	i	-3	2	1	4
CCc1cc2c(=O)[nH]c(Cc3ccccc3)nc2s1	-1	i	9	1	-1	4
COc1ccc(/C=C/C(=O)NCCSCc2ccco2)cc1OC	-2	i	4	0	0	66*
Clc1ccc(-c2ccc(C=Nc3ccc(N4CCOCC4)cc3)o2)c(Cl)c1	-1	i	10	11	210*	-330
Cc1ccc(Nc2ccc(C(=O)O)cc2N)cc1	2	.	.	.	-4	56*
Cc1onc(-c2ccccc2)c1C(=O)NNC(=O)c1ccccc1	.	i	-8	-6	0	4
CCC1(c2ccc(F)cc2)NC(=O)N(CC(=O)N2c3ccccc3CC2C)C1=O (stereo not given)	.	i	-2	2	29	-25
CN1CCN(C(=O)/C(=C/c2ccco2)NC(=O)c2ccccc2)CC1	-2	i	2	-2	1	-4
CC(=O)Oc1cc(C(=O)OCC(=O)NC23CC4CC(CC(C4)C2)C3)cc(OC(C)=O)c1OC(C)=O	.	i	41*	-16	0	0
O=S(=O)(/N=C(\c1ccc(F)cc1)N1CCOCC1)c1ccccc1	.	i	0	0	50*	-21
CCN(CC)S(=O)(=O)c1cccc(-c2nnc(SCC(=O)NCCC3=CCCCC3)n2N)c1	-6	i	8	3	0	-14
Cc1cc(F)ccc1-c1cc(C(=O)N2CCN(c3ccncc3)CC2)[nH]n1	.	i	-1	-2	.	.
COC(=O)c1sc(-c2ccc(C(C)(C)C)cc2)cc1NC(=O)CSCC(=O)O	-3	i	4	1	1	54*
CCCC1c2ccsc2CCN1C(=S)NC (stereo not given)	-2	i	3	0	1	15
COCCN1C(=O)Cc2c1nc(N)c1c(N)nc(N3CCN(c4ccc(F)cc4)CC3)c(C#N)c21	28*	i	13	9	0	2
CCOC(=O)C1=C(c2ccccc2)N=c2s/c(=C\c3ccco3)c(=O)n2C1c1cccs1 (stereo not given)	21	i	38*	-2	0	-12
CCOC(=O)c1sc2nc(C)n(N)c(=O)c2c1C	-1	i	0	3	0	-19
O=C(O)c1ccc(-n2ncc3c2/C(=C/c2cccc([N+](=O)[O-])c2)CC3)cc1	-2	i	11	-6	-6	73*
CCCSc1nc2c([nH]1)c(=O)n(C)c(=S)n2C	.	i	2	-1	2	-7
CCn1c(CNc2nc3ccccc3n2C(C)C)nc2ccccc21	0	i	2	-1	-8	25
